Experimental data of several laboratories.
Protocols differ between the studies behind these lines.
Target: Macrophage-stimulating protein receptor (MST1R, Homo sapiens, UniProt Q04912)

For `CC/C(=N\NC(=O)NCc1cccc(O)c1)c1ccc(O)c(C)c1O`, the inhibition was -1.5% (enzyme activity; inhibitor; 0.1 µM).
With `Cc1ccc(Nc2nccc(N(C)c3ccc4c(C)n(C)nc4c3)n2)cc1S(N)(=O)=O` the inhibition was -4% (cell-free assay; 10 µM).
With `CCN(CC)c1ccc(C2=NNC(=O)CC2C)cc1[N+](=O)[O-]` (stereo not shown) the remaining activity was 106% (enzyme activity; inhibitor; 10 µM).
The inhibition of `COc1cc2ncnc(Nc3ccc(Oc4ccccc4)cc3C)c2cc1OC` is reported as -3% (enzyme activity; inhibitor; 1 µM).
`COc1cc2c(Nc3ccc(Br)cc3F)ncnc2cc1OCC1CCN(C)CC1` gave a remaining signal of 93.6% (cell-free assay; 0.5 µM).
`CNC(=O)c1cc(Oc2ccc(NC(=O)Nc3ccc(Cl)c(C(F)(F)F)c3)cc2)ccn1` has an inhibition of -10% (cell-free assay; 0.3 µM).
With `CCN(CC)CCNC(=O)c1c(C)[nH]c(/C=C2\C(=O)Nc3ccc(F)cc32)c1C` the remaining activity was 138% (enzyme activity; inhibitor; 1 µM).
With `CC(C)(O)[C@H]1CC[C@H](Nc2ccc3ncc(-c4cccc(C(F)(F)F)c4)n3n2)CC1` the remaining activity was 101% (enzyme activity; inhibitor; 1 µM).
For `Cc1ccc(C(=O)Nc2ccc(CN3CCN(C)CC3)c(C(F)(F)F)c2)cc1C#Cc1cnc2cccnn12`, the remaining signal was 100% (cell-free assay; 23.5 nM).
With `CNC(=O)c1cc2c(Oc3ccc(NC(=O)C4(C(=O)Nc5ccc(F)cc5)CC4)cc3)ccnc2cc1OC` the inhibition was 90% (enzyme activity; inhibitor; radiometric; 1 µM).
The remaining signal of `Clc1ccc(Nc2nnc(Cc3ccncc3)c3ccccc23)cc1` is reported as 91.6% (cell-free assay; 0.5 µM).
For `Cc1cc(-n2nc(Cc3cc(F)cc(C(F)(F)F)c3)nc2C)ccc1C(N)=O`, the remaining binding was 100% (cell-free assay; competition with immobilised ligand; 1 µM).
`Cc1sc(C(=O)NC2COC2)cc1-n1cc(NC(=O)Nc2c(F)cccc2Cl)cn1` has a remaining activity of 96.9% (enzyme activity; inhibitor; 10 µM).
`O=C(NS(=O)(=O)c1ccc(NCC2CCOCC2)c([N+](=O)[O-])c1)c1ccc(N2CCN(Cc3ccc(C(F)(F)F)cc3-c3ccc(Cl)cc3)CC2)cc1Oc1cnc2[nH]ccc2c1` gave a remaining binding of 96% (cell-free assay; competition with immobilised ligand; 1 µM).
`CCCCNc1ncc2c(-c3ccc(F)cc3)nn(C[C@H]3CC[C@H](N)CC3)c2n1` has an inhibition of -12.3% (target engagement in cells; inhibitor; chemoproteomics; 20 mM).
For `CCCCN(CCCC)C(=O)CN1C[C@@H](c2cc(OC)c3c(c2)OCO3)[C@H](C(=O)O)[C@H]1CC(C)(C)CCC`, the remaining binding was 100% (cell-free assay; competition with immobilised ligand; 1 µM).
With `CCN(CC)CCNC(=O)c1c(C)[nH]c(/C=C2\C(=O)Nc3ccc(F)cc32)c1C` the inhibition was -1% (cell-free assay; 10 µM).
For `Oc1cccc(-c2nc(N3CCOCC3)c3oc4ncccc4c3n2)c1`, the remaining signal was 94.3% (cell-free assay; 0.5 µM).
`Cc1noc([C@H]2C[C@@H](c3ccc(C(F)(F)F)cc3)CN(C(=O)N3CCS(=O)(=O)C3)C2)n1` gave a remaining binding of 100% (cell-free assay; competition with immobilised ligand; 1 µM).
The inhibition of `c1ccc(CNc2nc(N3CCOc4ccccc43)nc3c2CCCC3)cc1` is reported as -10.5% (target engagement in cells; inhibitor; chemoproteomics; 20 mM).
`O=C(Nc1ccc(Oc2ccc(F)cc2)cc1)N1CCc2ncccc2[C@H]1c1ccc(F)cc1` has a remaining binding of 98% (cell-free assay; competition with immobilised ligand; 1 µM).
With `CC(C)(C)c1nc2c(s1)c1nc(N)ncc1c1ccc(NS(=O)(=O)c3c(F)cccc3F)c(F)c12` the remaining activity was 116% (enzyme activity; inhibitor; radiometric; 1 µM).
The remaining binding of `O=C1CCc2cc(Nc3cc(OC4CCOCC4)c([N+](=O)[O-])cc3Cl)ccc2N1` is reported as 100% (cell-free assay; competition with immobilised ligand; 1 µM).
For `COc1cc(Cl)c(C(=O)N[C@@H](CN[C@H]2CC[C@@H](N)CC2)Cc2ccc(C#N)cc2)cc1-c1ccc(CN[C@H](C)c2ccc(C)cc2)o1`, the remaining activity was 92% (enzyme activity; inhibitor; 1 µM).
`O=c1nc(-c2ccccn2)sc2ccccc12` has a remaining binding of 100% (cell-free assay; competition with immobilised ligand; 1 µM).
`Cc1[nH]c(/C=C2\C(=O)Nc3ccc(F)cc32)c(C)c1C(=O)N[C@H]1CCN(C(=O)N(C)C)C1` has a remaining activity of 93% (enzyme activity; inhibitor; 0.1 µM).
With `CC1=C(C#N)[C@@H](c2ccc3[nH]nc(C)c3c2)C(C#N)=C(c2ccc(Cl)cc2)N1` the remaining binding was 70.2% (cell-free assay; competition with immobilised ligand; 1 µM).
`CN1CC(Oc2cnc(C#N)cc2-c2ccn3nc(NC(=O)C4CC4)cc3c2)C1` has an inhibition of 5% (enzyme activity; inhibitor; 1 µM).
